These results are taken from ChEMBL document CHEMBL5113556, “Benzo[d]isoxazole Derivatives as Hypoxia-Inducible Factor (HIF)-1α Inhibitors” (ACS Med Chem Lett, 2022).

The subject of data set [1] is HEK-293T. In words: Cytotoxicity against HEK293T cells at 50 uM. It is filed as toxicity, cell-based. As to conditions: human. The essentials: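 Cytotoxicity was read from the Renilla signal of the dual-luciferase reporter run in HEK293T cells (24 h transfection, then 24 h compound exposure) at concentrations up to 50 μM.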
For data set [2], the target named is Hypoxia-inducible factor 1-alpha (Homo sapiens, UniProt Q16665). In words: Inhibition of HIF-1alpha (unknown origin) transcriptional activity expressed in HEK293T cells co-transfected with renilla and HRE-firelfly luciferase incubated for 24 hrs by dual luciferase reporter gene assay. It is filed as cell-based. The essentials: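 HEK293T cells were transfected for 24 h with HIF-1α (P2A), Renilla and HRE-firefly luciferase constructs, then exposed to test compounds for a further 24 h. The firefly signal (luciferin substrate) gave HIF-1 inhibition, normalized to the Renilla signal (coelenterazine substrate). Transcriptional activity was calculated by a formula given in the Supporting Information.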
Chain of Hypoxia-inducible factor 1-alpha (Q16665 whole entry): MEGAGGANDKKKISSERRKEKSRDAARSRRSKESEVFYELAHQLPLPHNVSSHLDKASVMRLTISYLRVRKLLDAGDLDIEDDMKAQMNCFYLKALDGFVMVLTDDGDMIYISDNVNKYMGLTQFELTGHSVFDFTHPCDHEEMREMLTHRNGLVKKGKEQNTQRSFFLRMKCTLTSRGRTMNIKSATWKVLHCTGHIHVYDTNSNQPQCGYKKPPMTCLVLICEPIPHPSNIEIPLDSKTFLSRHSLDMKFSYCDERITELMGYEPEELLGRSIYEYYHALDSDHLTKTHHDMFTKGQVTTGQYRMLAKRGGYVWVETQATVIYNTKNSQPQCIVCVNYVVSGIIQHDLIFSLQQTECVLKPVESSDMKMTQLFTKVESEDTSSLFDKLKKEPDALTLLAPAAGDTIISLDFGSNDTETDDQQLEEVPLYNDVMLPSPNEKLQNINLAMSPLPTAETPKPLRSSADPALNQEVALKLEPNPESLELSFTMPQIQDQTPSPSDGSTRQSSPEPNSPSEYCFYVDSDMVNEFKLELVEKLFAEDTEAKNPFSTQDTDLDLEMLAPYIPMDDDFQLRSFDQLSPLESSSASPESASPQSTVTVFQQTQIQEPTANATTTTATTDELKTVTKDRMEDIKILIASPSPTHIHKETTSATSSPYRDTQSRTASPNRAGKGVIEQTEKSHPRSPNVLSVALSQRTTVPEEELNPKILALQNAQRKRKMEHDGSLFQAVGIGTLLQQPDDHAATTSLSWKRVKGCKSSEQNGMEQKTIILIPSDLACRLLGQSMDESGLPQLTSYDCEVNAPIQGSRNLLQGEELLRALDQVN
For orientation: A reporter such as luciferase makes a cellular process visible.

A short description of data set [3]: Downregulation of VEGF protein expression in HEK293T cells at 50 uM measured after 24 hrs under […] condition by Western blot analysis relative to control. The class given is functional, Homo sapiens, HEK-293T.
The subject of data set [4] is HEK-293T. In words: Downregulation of VEGF mRNA expression in HEK293T cells measured after 24 hrs under hypoxia condition by RT-PCR analysis. As to conditions: Homo sapiens, dose 0.01-50 µM, DDE = dose-dependent effect.
Data set [5] has as its system HEK-293T. Put plainly: Downregulation of PDK1 mRNA expression in HEK293T cells measured after 24 hrs under hypoxia condition by RT-PCR analysis. As to conditions: Homo sapiens, dose 0.01-50 µM, DDE = dose-dependent effect.

Each structure is given as a SMILES string.

As usually defined, the IC50 is the concentration at which inhibition is half-maximal.

For `COc1cccc(NC(=O)c2noc3ccccc23)c1`, the Activity result with HEK-293T [1] is on record as “Non-Toxic”. Moreover, the half-maximal inhibitory concentration (IC50) in data set [2] is 0.17 µM.
On the same counts, the results for `COc1ccccc1NC(=O)c1noc2ccccc12` are “Non-Toxic” and 5.5 µM.
Consider `O=C(NCc1ccccc1)c1noc2ccccc12`, for which the Activity result in the data set with HEK-293T [1] is reported as “Non-Toxic”.
For the compound `O=C(c1noc2ccccc12)N1CCCCC1`, the Activity entry in the data set with HEK-293T [1] was “Non-Toxic”.
For the compound `O=C(Nc1ccc2scnc2c1)c1noc2ccccc12`, the Activity result in the data set on HEK-293T [1] was “Non-Toxic”. In data set [2], this compound had an IC50 of 0.042 µM.
With `O=C(Nc1ccccc1Cl)c1noc2ccccc12`, the Activity entry in the data set on HEK-293T [1] was “Non-Toxic”. For the same compound, half-maximal inhibition in data set [2] (IC50) required 2.3 µM.
Turning to `O=C(Nc1ccccc1)c1noc2ccccc12`, the Activity result in the data set on HEK-293T [1] is reported as “Non-Toxic”. Moreover, the IC50 in data set [2] stood at 0.31 µM.
Take `O=C1CCCc2cc(NC(=O)c3noc4ccccc34)ccc21`: the Activity entry with HEK-293T [1] is reported as “Non-Toxic”. The compound further had a 50% inhibitory concentration (IC50) in data set [2] of 0.64 µM.
With `O=C(Nc1ccncc1)c1noc2ccccc12`, the Activity result with HEK-293T [1] is “Non-Toxic”. Moreover, the IC50 in data set [2] was determined as 10 µM.
With `CC(=O)c1ccc(NC(=O)c2noc3ccccc23)cc1`, the Activity in data set [3] is 20%; with HEK-293T [4] it was “Dde”; in the data set with HEK-293T [5] it was “Dde”; in the data set on HEK-293T [1], “Non-Toxic”. This compound came in with a half-inhibitory concentration (IC50) in data set [2] of 0.024 µM.
In the case of `O=C(Nc1ccccn1)c1noc2ccccc12`, in the data set with HEK-293T [1], the Activity entry is listed as “Non-Toxic”. Moreover, the 50% inhibitory concentration (IC50) in data set [2] is 0.94 µM.
On to `O=C(Nc1cccc([N+](=O)[O-])c1)c1noc2ccccc12`, for which the Activity result in the data set with HEK-293T [1] is “Non-Toxic”. This compound also returned an IC50 in data set [2] of 0.48 µM.
On the same counts, the results for `O=C(NC1CCCCC1)c1noc2ccccc12` are “Non-Toxic” and 5.4 µM.
Regarding `CC(=O)c1cccc(NC(=O)c2noc3ccccc23)c1`, the Activity entry in the data set with HEK-293T [1] is “Non-Toxic”. The half-inhibitory concentration (IC50) in data set [2] came out at 0.64 µM.
As to `COc1ccc(NC(=O)c2noc3ccccc23)cc1`, the Activity result with HEK-293T [1] is reported as “Non-Toxic”. Further, the IC50 in data set [2] was determined as 0.04 µM.
On to `CN(C)c1ccc(NC(=O)c2noc3ccccc23)cc1`, for which the values for the Activity entry in the data set on HEK-293T [4], with HEK-293T [5] and in the data set on HEK-293T [1] were “Dde”, “Dde” and “Non-Toxic”, respectively. In addition, 0.024 µM corresponded to half-maximal inhibition in data set [2] (IC50).
Take `CN(C)c1cccc(NC(=O)c2noc3ccccc23)c1`: in the data set with HEK-293T [1], the Activity result is “Non-Toxic”. Half-maximal inhibition in data set [2] (IC50) required 7.4 µM.
On the same counts, the results for `O=C(Nc1ccc(Cl)cc1)c1noc2ccccc12` are “Non-Toxic” and 0.041 µM.
On the same counts, the results for `COC(=O)c1ccc(O)c(NC(=O)COc2ccc(C34CC5CC(CC(C5)C3)C4)cc2)c1` are “Non-Toxic” and 2.6 µM.
`O=C(Nc1noc2ccccc12)c1ccccc1`: the Activity entry in the data set with HEK-293T [1] is recorded as “Non-Toxic”.
Take `CN(C)c1ccccc1NC(=O)c1noc2ccccc12`: the Activity result in the data set on HEK-293T [1] is on record as “Non-Toxic”.
`O=C(Nc1ccc2ccccc2c1)c1noc2ccccc12`: the Activity result with HEK-293T [1] is “Non-Toxic”. Further, in data set [2], the 50% inhibitory concentration (IC50) stood at 0.075 µM.
Take `O=C(Nc1ccccc1)c1ccon1`: the Activity entry in the data set on HEK-293T [1] is “Non-Toxic”.
With `O=C(Nc1cccc(Cl)c1)c1noc2ccccc12`, the Activity result in the data set with HEK-293T [1] was “Non-Toxic”. The half-inhibitory concentration (IC50) in data set [2] worked out at 0.25 µM.
On the same counts, the results for `CCn1c2ccccc2c2cc(NC(=O)c3noc4ccccc34)ccc21` are “Non-Toxic” and 0.81 µM.
On to `O=C(Nc1cccc(-c2ccccc2)c1)c1noc2ccccc12`, for which the Activity result in the data set on HEK-293T [1] is on record as “Non-Toxic”. Inhibition in data set [2] was half-maximal at 1.7 µM (IC50).
`COC(=O)c1cccc(NC(=O)c2noc3ccccc23)c1`: the Activity entry with HEK-293T [1] was “Non-Toxic”. Further, half-maximal inhibition in data set [2] (IC50) was put at 0.2 µM.
